For test [1], the system named is HeLa. The experiment in a line: Cytotoxicity against human HeLa cells after 72 hrs by MTT assay. Type of test: functional, cell-based. A digest of the protocol:
(§1)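 MTT read-out of cell viability, with etoposide as positive control. Cell origins: A549, human lung carcinoma; HeLa, cervical cancer; ZR-7530, breast cancer; HCT-15, colon cancer; U373, brain cancer; Hep G2, liver cancer. Potency reported as half-maximal growth inhibitory concentration (IC50).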
In general terms: Tetrazolium dyes change colour on reduction, which living cells bring about.

A short description of test [2]: Cytotoxicity against human U373 cells after 72 hrs by MTT assay. It is filed as functional, cell-based, U-373MG ATCC. To be noted: U373 MG. A digest of the protocol:
as §1

Test [3] is described as follows: Cytotoxicity against human HCT15 cells after 72 hrs by MTT assay. Type of test: functional, cell-based. To be noted: HCT-15, 72 h. A digest of the protocol: as §1
For test [4], the system named is A549. As to the kind of experiment: Cytotoxicity against human A549 cells after 72 hrs by MTT assay. Type of test: functional, cell-based. The following applies: A549, 72 h. The method, boiled down:
as §1

Test [5] in a line: Cytotoxicity against human ZR-7530 cells after 72 hrs by MTT assay. It is filed as functional, cell-based. The following applies: ZR-75-30, 72 h. A digest of the protocol:
as §1

In test [6] the test system is HepG2. As to the kind of experiment: Cytotoxicity against human HepG2 cells after 72 hrs by MTT assay. Type of test: functional, cell-based. The following applies: HepG2, 72 h. A digest of the protocol:
as §1

The term IC50 denotes the concentration that gives 50% inhibition. The low end stands for inhibition by little substance, the high end for a need for much substance.

For the compound `COc1cccc2c1C(=O)C1=C(C[C@H](C)O[C@@H]1C)C2(OC)c1ccc2cc3c(c(O)c2c1O)C(=O)C[C@@](C)(O)C3` (stereo partly specified), the IC50 in test [1] was over 10 µM; in test [2], over 10 µM; in test [3] it was 4.6 µM; in test [4], over 10 µM; in test [5] it was 5.5 µM; in test [6], 4.6 µM.
For `COc1cc(C)cc2c1C(=O)c1c(O)cccc1C2=O`, the IC50 was over 10 µM in test [1]; over 10 µM in test [2]; over 10 µM in test [3]; over 10 µM in test [4]; over 10 µM in test [5]; 9.3 µM in test [6].
`Cc1cc(O)c2c(c1)Cc1ccc(C3c4cccc(O)c4C(=O)c4c(O)cc(C)cc43)c(O)c1C2=O` (stereo unspecified): the half-inhibitory concentration (IC50) in test [1] was over 10 µM; in test [2] it was over 10 µM; in test [3] it was over 10 µM; in test [4], over 10 µM; in test [5], 9.6 µM; in test [6] it was over 10 µM.
With `COc1cc([C@@H]2c3cc4c(cc3[C@@H](O[C@@H]3O[C@@H]5CO[C@@H](C)O[C@H]5[C@H](O)[C@H]3O)[C@H]3COC(=O)[C@H]23)OCO4)cc(OC)c1O` [ETOPOSIDE], the half-inhibitory concentration (IC50) in test [1] worked out at 3.4 µM; in test [2] it was 8.5 µM; in test [3] it was 4.6 µM; in test [4] it was 9.3 µM; in test [5], 2.5 µM; in test [6], 3.6 µM.
Regarding `C[C@@]1(O)CC(=O)c2c(cc3ccc(-c4c5c(c(O)c6c(O)cccc46)C(=O)C[C@@](C)(O)C5)c(O)c3c2O)C1`, the IC50 in test [1] was 4.9 µM; in test [2], over 10 µM; in test [3] it was 4.9 µM; in test [4], over 10 µM; in test [5], 5.8 µM; in test [6], over 10 µM.
`COc1cc(OC)c2c(O)c(C(C)=O)c(C)cc2c1`: the IC50 in test [1] was over 10 µM; in test [2], over 10 µM; in test [3], over 10 µM; in test [4], over 10 µM; in test [5] it was over 10 µM; in test [6], 9.6 µM.

The record behind these values is ChEMBL document CHEMBL3352408, “Karwinaphthopyranones from the fruits of Karwinskia parvifolia and their cytotoxic activities” (J Nat Prod, 2014).
